Bioassay records: PubChem BioAssay, The Scripps Research Institute Molecular Screening Center
Only some compounds are listed: those with a hit (about 4.5% of all), similar ones and a draw of the others.
OX1R antag-1: antagonists of human orexin 1 receptor (OX1R). Orexin/Hypocretin receptor type 1 (Homo sapiens), O43613. OX1R-expressing cells, FRET antagonist read-out. inhibition, % at 6.6 µM. 330,000 tested, 1.8% active. AID 485270, 2010; in the data active = inhibition mostly above about 38%, no sharp cut-off; inactive = mostly below about 40%
TAAR1 antag: human TAAR1 antagonists, primary screen, Fluo-8 calcium fluorescence, CHO RD-HGA16 cells; 360,000 tested, 1.5% active; inhibition, % at 3 µM; Trace amine-associated receptor 1 (Homo sapiens), Q96RJ0; antagonist; AID 624466, 2012;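 active = inhibition above a per-plate cutoff, the mean inhibition of test compounds on that plate plus 3 SD, cut at about 49% in these data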
Target sequence (Q96RJ0 whole entry, looked up): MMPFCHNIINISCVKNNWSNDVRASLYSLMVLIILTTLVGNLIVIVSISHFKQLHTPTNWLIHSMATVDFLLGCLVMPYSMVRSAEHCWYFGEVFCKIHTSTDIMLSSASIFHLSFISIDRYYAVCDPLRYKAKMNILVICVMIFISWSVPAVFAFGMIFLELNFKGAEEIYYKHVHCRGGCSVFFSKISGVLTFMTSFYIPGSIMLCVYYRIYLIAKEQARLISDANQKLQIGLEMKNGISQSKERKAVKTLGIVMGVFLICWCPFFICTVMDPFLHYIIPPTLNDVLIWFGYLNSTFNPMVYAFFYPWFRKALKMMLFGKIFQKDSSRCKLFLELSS
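System: RD-HGA16 CHO cells with stable hTAAR1 and Gα16 | Probe or stimulus: EC80 β-phenethylamine stimulus | Dosing: 3 µM, single point | Times: Dye loading 75 min at 37 °C, then 30 min room temperature | Measured by: Fluo-8 calcium-sensitive fluorescence | Read-out basis: % inhibition of agonist calcium response | Replicates: n of 1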
TAAR1 agonist: human TAAR1 agonists, primary screen, Fluo-8 calcium fluorescence, CHO RD-HGA16 cells; 360,000 tested, 0.99% active; activation, % at 3 µM; AID 624467, 2012; vehicle wells 0%, saturating PEA agonist 100%; Trace amine-associated receptor 1 (Homo sapiens), Q96RJ0;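 active = activation above the mean activation of all test compounds in the run plus 3 SD, cut at about 38% in these data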
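Test system: RD-HGA16 (CHO) cells co-expressing Gα16 and hTAAR1 / Benchmarks: DMSO vehicle as 0%, PEA at EC100 as 100% / Repeats: no replicates (n 1) / Measure: % activation from peak over basal fluorescence ratio, DMSO-to-PEA scaled / Timing: 17-24 h plating, Fluo-8 75 min 37 °C, 30 min RT / Technique: kinetic Fluo-8 calcium fluorescence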
GPR7 antag: GPR7 receptor antagonists, primary screen, cell-based, fluorescence, single concentration; Neuropeptides B/W receptor type 1 (Homo sapiens), P48145; GPR7-expressing cells, fluorescence antagonist assay; inhibition, % at 4.4 µM; 290,000 tested, 1.1% active; AID 1861, 2009; in the data active = inhibition above about 16%, passing the limit was not always enough;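 also: cells stimulated with the agonist NPW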
Target sequence (P48145 whole entry, looked up): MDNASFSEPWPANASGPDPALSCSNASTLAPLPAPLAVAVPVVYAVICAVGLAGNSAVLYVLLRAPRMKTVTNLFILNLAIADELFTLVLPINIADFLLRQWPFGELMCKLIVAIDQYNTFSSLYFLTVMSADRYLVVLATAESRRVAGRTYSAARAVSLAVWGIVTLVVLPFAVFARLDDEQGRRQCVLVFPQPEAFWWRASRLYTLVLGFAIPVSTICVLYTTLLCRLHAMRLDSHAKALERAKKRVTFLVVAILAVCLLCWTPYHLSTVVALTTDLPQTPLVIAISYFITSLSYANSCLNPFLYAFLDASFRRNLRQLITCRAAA
CHO parental Ca: ATP-evoked calcium signal inhibitors, parental CHO, primary screen, counter-screen for OX1R antagonist project, cell-based, fluorescence, Fluo-8 calcium dye; parental CHO-K1, ATP-induced calcium, Fluo-8 fluorescence; inhibition, % at 5.6 µM; 330,000 tested, 0.63% active;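 active = inhibition above that plate's mean sample inhibition plus 3 SD, cut at about 26% in these data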
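Material: parental CHO cells / Compound: single nominal dose of 5.6 µM per compound / Signal: Fluo-8 fluorescence / Replicates: singlicate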
OX1R antag-2: OX1R (HCRTR1) antagonists, primary screen, fluorescence, CHO/OX1R cells, Fluo-8 calcium, orexin A; Orexin/Hypocretin receptor type 1 (Homo sapiens), O43613; Fluo-8 calcium fluorescence; inhibition, % at 5 µM; 330,000 tested, 0.43% active;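 active = inhibition above its plate's threshold, mean inhibition of all tested compounds on the plate plus 3 SD, cut at about 37% in these data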
GPR7 antag cf: GPR7 receptor antagonists, confirmation, cell-based, fluorescence, single concentration; shares compounds with GPR7 antag; GPR7-expressing cells, calcium fluorescence antagonist mode; inhibition, % at 4.4 µM; 2,400 tested, 52% active; AID 1952, 2009; in the data active = inhibition above about 24%;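 also: stimulated with the GPR7 agonist NPW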
MCHR1 antagonist: MCHR1 antagonists in cells, counter-screen for GPR7 antagonist project, cell-based, fluorescence, human | shares compounds with GPR7 antag | MCHR1-expressing cells, fluorescence antagonist assay | inhibition, % at 4.4 µM | 2,400 tested, 62% active | AID 2148, 2009; in the data active = inhibition above about 22%
A number is an active result; - = inactive; . = no result given; ! = not confirmed by another sample.

SMILES	OX1R antag-1	TAAR1 antag	TAAR1 agonist	GPR7 antag	CHO parental Ca	OX1R antag-2	GPR7 antag cf	MCHR1 antagonist
CN(C)CCCN1c2ccccc2Sc2ccc(Cl)cc21	-	-	-	35!	-	-	46	57
COc1cc(CN2CCC(CO)(Cc3cccc(C(F)(F)F)c3)CC2)ccc1F	-	-	-	34	-	-	-	44
CCOC(=O)Nc1cc(=O)c([N+](=O)[O-])c(N)[nH]1	.	-	-	.	.	.	.	.
N/N=C(/Cc1nc2ccccc2[nH]1)c1ccc([N+](=O)[O-])cc1	-	-	-	36	-	-	-	-
O=C(Nc1ccccc1N1CCN(C(=O)c2ccccc2)CC1)c1ccc([N+](=O)[O-])o1	.	55	-	37	.	.	33	35
CC1(C)CSC(=NCc2ccccc2)N1C(=O)c1cccc([N+](=O)[O-])c1	-	-	-	71.1	-	-	75.3	82.3
CCN(c1cccc(C)c1)S(=O)(=O)c1cccc2nsnc12	-	-	-	23.3	-	-	-	39.1
CCOC(=O)N1CN(C(=O)OCC)CN(C(=O)OCC)C1	-	-	-	18	-	-	-	-
CCOC(=O)Cc1csc(NC(=O)COc2ccc(N(C)S(=O)(=O)c3ccc(C)cc3)cc2)n1	-	-	-	32.3	-	-	27.1	66.8
COc1ccc(CN2CCC(CO)(CCOc3ccccc3)CC2)c(OC)c1C	-	-	-	28	-	-	37	24
COc1ccc(C(=O)Nc2nc3ccccc3c(=O)[nH]2)cc1	-	-	-	-	-	-	.	.
OCCCCNCc1ccc(OCc2ccc(Cl)cc2Cl)cc1	-	-	37.8	38.6	-	-	66.5	58.5
CC(C)OC(=O)CN1CCN(S(=O)(=O)c2cc(Cl)ccc2Cl)CC1	-	-	-	27.1	-	-	-	-
COc1cccc(CC(=O)N2CCCC(CO)(Cc3ccc(F)cc3F)C2)c1 (stereo unspecified)	-	-	-	26.0	-	-	-	-
COc1ccc2c(c1)OC[C@H]1[C@H]2N2C(=O)CN(CCc3c[nH]c4ccccc34)C(=O)[C@@]2(C)[C@H]1c1ccccc1	-	-	-	.	-	-	.	.
CCc1ccc(OCc2nnc(NC(=O)c3cccs3)s2)cc1	-	-	-	25	-	-	-	-
O=C(CSc1nnc(Cc2cccs2)n1Cc1ccco1)Nc1cccc(Cl)c1	-	-	-	21	-	-	25	33
Cc1ccc(Cn2c(=N)c(C(=O)NCc3ccco3)cc3c(=O)n4ccccc4nc32)cc1	-	-	-	-	-	-	.	.
O=[N+]([O-])c1ccccc1C(=Nc1ccccc1)c1c(O)cc(O)cc1O	.	-	-	.	.	.	.	.
COC(=O)[C@]12C[C@H](CC(=O)NCc3cccc(C(F)(F)F)c3)C(=O)N(CCC3=CCCCC3)C1=C[C@H](COCc1ccccc1)O[C@@H]2C	.	-	-	.	.	.	.	.
COc1ccccc1CNCC(O)(c1ccc(Cl)cc1)c1ccc(Cl)cc1	-	-	-	28	-	-	47	33
CCCCCCN1C[C@H](O)[C@@H](n2cc(-c3ccc(F)cc3)nn2)C[C@@H]1c1ccccc1	.	-	-	.	.	.	.	.
Cc1cc(SCC(=O)N/N=C/c2ccc(O)c(O)c2)nc2ccccc12	-	-	-	-	-	-	.	.
Cc1cc(N2CCN(C(=O)OC(C)(C)C)C[C@H]2C)ccc1N1CCS(=O)(=O)CC1	.	-	-	.	.	.	.	.
COc1ccccc1CCn1cnc(-c2ccc(F)cc2F)c1CC(C)C	.	-	-	.	.	.	.	.
SMILES	OX1R antag-1	TAAR1 antag	TAAR1 agonist	GPR7 antag	CHO parental Ca	OX1R antag-2	GPR7 antag cf	MCHR1 antagonist
CC(C)C[C@@H](CN1CCC[C@H]1CN1C(=O)C(=O)NC[C@@H]1Cc1ccccc1)N1C[C@H](Cc2ccc(O)cc2)N(CC2CCCCC2)C(=O)C1=O	.	-	-	.	.	.	.	.
CCCCCCC(=O)N=Nc1c(O)[nH]c2ccc([N+](=O)[O-])cc12	-	-	-	-	-	-	.	.
CN(Cc1ccccc1)C1=CC(=[N+]2CCCCC2)CC(C)(C)C1	-	-	-	40	-	-	57	48
CCN(CC(=O)Nc1cc(Cl)ccc1C)C(=O)c1ccc2c(c1)NC(=O)C(C)S2 (stereo unspecified)	-	-	-	.	-	-	.	.
CC(=O)NCCn1c(SCc2cc(F)ccc2F)nc2ccccc2c1=O	-	-	-	32.6	-	-	-	-
CCN(CC)S(=O)(=O)c1ccc(N2CCCC2)c(NC(=O)Cc2c(F)cccc2Cl)c1	-	-	-	31	-	-	44	41
O=C(Nc1ccc(N2CCN(C(=O)c3ccccc3)CC2)cc1)c1ccc(Br)o1	-	-	-	38	-	-	39	32
CCSc1ncc(/C=N/Nc2ccc(Cl)cc2)n1C	-	-	-	24.8	-	-	-	40.2
COc1cc(Br)c(/C=C/c2ccc3cccc(O)c3n2)cc1OC	-	-	-	-	-	-	.	.
COc1cccc(/C=C2\SC(=S)N(CCCC(=O)Nc3ccc(C(=O)O)cc3)C2=O)c1	-	-	-	-	-	-	.	.
CC(OC(=O)c1ccc(Cl)nc1)C(=O)NC1CCCC1 (stereo unspecified)	-	-	-	.	-	-	.	.
CCOC(=O)c1cc2c(=O)n3ccccc3nc2n(CCOC)c1=NC(=O)c1c(-c2c(F)cccc2Cl)noc1C	-	-	-	-	-	-	.	.
CCN(CC)c1ccc2cc(-c3nnc(-c4ccc(Br)cc4)o3)c(=O)oc2c1	.	.	.	-	.	.	.	.
CC1Cc2ccccc2N1Cc1cc(=O)n2ccsc2n1 (stereo unspecified)	-	-	-	-	-	-	.	.
CCN(CC(=O)Nc1ccc(NC(C)=O)cc1)C(=O)c1cc(-c2ccccc2)nn1-c1ccccc1	-	-	-	.	-	-	.	.
CCCS(=O)(=O)N1CCc2ccc(NC(=O)C3CCCO3)cc2C1 (stereo unspecified)	-	-	-	-	-	-	.	.
CC(=O)Nc1cccc(C(=O)N2CCN(S(=O)(=O)c3ccc(C4CCCCC4)cc3)CC2)c1	.	-	-	.	.	.	.	.
N#CC1=C(N)Oc2cc(N)ccc2C1c1ccc(F)cc1F (stereo unspecified)	-	-	-	34	-	-	-	-
